The values below come from ChEMBL document CHEMBL1938334, “Quinoline tricyclic derivatives. Design, synthesis and evaluation of the antiviral activity of three new classes of RNA-dependent RNA polymerase inhibitors” (Bioorg Med Chem, 2011).

For orientation: EC50 means the concentration giving half of the maximal effect. What is called CC50 is the concentration that lowers cell viability or growth by half. In general, IC50 refers to the point on the concentration scale where inhibition reaches its midpoint.

The nature of series [1]: Antiviral activity against Vaccinia virus Lister Elstree infected in african green monkey Vero 76 cells assessed as reduction of virus-induced plaque formation after 3 days using crystal violet staining. The format is functional, cell-based. To be noted: 72 h.
For series [2], the system named is Poliovirus 1. In words: Antiviral activity against Human poliovirus 1 strain Sabin Chat infected in african green monkey Vero 76 cells assessed as virus-induced reduction of plaque formation after 2 days using crystal violet staining. The series is classed as functional, cell-based. To be noted: Enterovirus C, 48 h.
Series [3] is described as follows: Cytotoxicity against BHK21 cells after 48 to 96 hrs by MTT assay. The format is cell-based, Mesocricetus auratus, BHK-21. To be noted: hamster. In a few lines:
(§1)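 MDBK seeded at 6×10^5 and BHK at 1×10^6 cells/mL in MEM-Earle's with L-glutamine, 1 mM pyruvate, kanamycin, plus 10% horse serum (MDBK) or 10% FBS (BHK). Cells were grown at 37 °C, 5% CO2 with serial compound dilutions (DMSO stocks diluted in medium). Viability by MTT after 48–96 h. CC50 was taken by linear regression versus untreated controls; three independent determinations.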

In series [4] the test system is Vesicular stomatitis Indiana virus. Kind of series: Antiviral activity against clinical isolate Vesicular stomatitis Indiana virus infected in african green monkey Vero 76 cells assessed as reduction of virus-induced plaque formation after 2 days using crystal violet staining. Particulars: 48 h. The format is functional, organism-based.
In series [5] the test system is MCF7. Kind of series: Cytotoxicity against human MCF7 cells after 96 hrs by MTT assay. The series is classed as functional. To be noted: MCF7, 96 h. Put shortly:
(§2)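 Cells were seeded at 1×10^5 cells/mL: leukaemia/lymphoma lines in RPMI-1640, solid tumour and fibroblast lines in specific media, all with 10% FCS. Serial compound dilutions were applied for 96 h at 37 °C, 5% CO2, under conditions allowing controls at least three rounds of multiplication. Viability was read by MTT. CC50 by linear regression. Mean of three determinations.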

In series [6] the test system is WIL2-NS. Kind of series: Cytotoxicity against human WIL2-NS cells after 96 hrs by MTT assay. The series is classed as functional. In a few lines: as §2
In series [7] the test system is Reovirus sp. Kind of series: Antiviral activity against Reovirus type-1 3651 infected in hamster BHK21 cells assessed as inhibition of virus-induced cytopathogenicity after 3 to 4 days by MTT assay. The series is classed as functional, organism-based. Particulars: Reovirus sp., 3651, BHK-21. In a few lines:
(§3)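 Host cells were seeded in 96-well plates at 3×10^4 cells/well (MDBK) or 5×10^4 cells/well (BHK-21) and grown to confluent monolayers overnight. They were infected at m.o.i. 0.01 in maintenance MEM with 0.5% inactivated FBS. Serial compound dilutions were added after 1 h. Viability was read by MTT after 3–4 days at 37 °C. EC50 was taken by linear regression against untreated controls. Mean of three determinations.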
(In general: Cytopathic effects are the visible damage that an infection or toxin causes in cultured cells.)

Series [8] is described as follows: Selectivity index, ratio of EC50 for Bovine viral diarrhea virus 1-NADL to CC50 for MDBK cells. In a few lines: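 CC50 was measured in mock-infected MDBK cells seeded at 6×10^5 cells/mL in MEM-E with 10% horse serum and treated with serial compound dilutions for 48–96 h; viability by MTT. EC50 came from BVDV NADL CPE protection in MDBK cells at m.o.i. 0.01, 3–4 days, MTT. Both were obtained by linear regression.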

The test system of series [9] is Hepatitis C virus. Kind of series: Antiviral activity against HCV1b infected in human GS4.1 cells assessed as inhibition of virus-induced cytopathogenicity by measuring viral NS4A protein level after 72 hrs by ELISA. The series is classed as functional, organism-based, Hepacivirus hominis. To be noted: genotype 1b. In a few lines:
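GS4.1 cells are Huh-7 cells carrying a genotype 1b subgenomic replicon, kept in 0.5 mg/mL G418. They were seeded at 7.5×10^3 cells/well with two-fold serial dilutions of compound (top 75 μM) and incubated 72 h at 37 °C. Huh-7 cells without the replicon served as negative control. NS4A was measured by cell ELISA with anti-NS4A mAb A-236, peroxidase and o-phenylenediamine, A492. EC50 came from four-parameter sigmoidal fit.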

Series [10] relates to DU-145. In words: Cytotoxicity against human DU145 cells after 96 hrs by MTT assay. The format is functional. Particulars: DU-145, 96 h. Put shortly: as §2
In series [11] the test system is Human alphaherpesvirus 1. In words: Antiviral activity against Human herpesvirus 1 strain KOS infected in african green monkey Vero 76 cells assessed as reduction of virus-induced plaque formation after 3 days using crystal violet staining. The format is functional, organism-based. To be noted: Human alphaherpesvirus 1, KOS, 72 h.
The test system of series [12] is CCRF-CEM. In words: Cytotoxicity against human CCRF-CEM cells after 96 hrs by MTT assay. The format is functional. Put shortly:
as §2

The nature of series [13]: Cytotoxicity against MDBK cells after 48 to 96 hrs by MTT assay. The format is cell-based, Bos taurus. To be noted: cattle. Put shortly: as §1
For orientation: Tetrazolium assays rely on reduction of a dye to a coloured formazan, in cell work by metabolically active cells.

Series [14] in a line: Antiviral activity against Bovine viral diarrhea virus 1-NADL infected in MDBK cells assessed as inhibition of virus-induced cytopathogenicity after 3 to 4 days by MTT assay. The format is functional, cell-based. To be noted: Bovine viral diarrhea virus isolates and strains. In a few lines: as §3
In series [15] the test system is SK-MEL-28. Kind of series: Cytotoxicity against human SK-MEL-28 cells after 96 hrs by MTT assay. The series is classed as functional. To be noted: SK-MEL-28, 96 h. Put shortly: as §2
In series [16] the test system is Human orthopneumovirus. Kind of series: Antiviral activity against Human respiratory syncytial virus A2 infected in african green monkey Vero 76 cells assessed as reduction of virus-induced plaque formation after 5 days using crystal violet staining. The format is functional, organism-based. Particulars: 120 h.
A short description of series [17]: Cytotoxicity against human MT4 cells after 96 hrs by MTT assay. The series is classed as cell-based. In a few lines: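 Exponentially growing MT-4 cells seeded at 1×10^5 cells/mL in RPMI-1640 with 10% FBS, penicillin and streptomycin. Incubated with serial compound dilutions at 37 °C, 5% CO2 for 96 h; viability by MTT. CC50 by linear regression relative to untreated controls; mean of three independent determinations.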

In series [18] the test system is Human immunodeficiency virus 1. Kind of series: Antiviral activity against HIV1 3B infected in human MT4 cells assessed as inhibition of virus-induced cytopathogenicity after 4 days by MTT assay. The format is functional, organism-based. Particulars: Human immunodeficiency virus 1, 3B, MT4, 96 h. In a few lines: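 MT-4 cells (1×10^4 per well) were infected with HIV-1 IIIB at 100 CCID50, m.o.i. 0.01, together with serial compound dilutions. Viability was read by MTT after 4 days at 37 °C. EC50 was taken by linear regression versus untreated controls. Mean of three determinations.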

The nature of series [19]: Inhibition of HCV1b BK 6xHis-tagged recombinant NS5B Cdelta 21 RNA dependent RNA polymerase expressed in Escherichia coli (DE3) using GTP as substrate preincubated for 30 mins before substrate addition measured after 120 mins by fluorescence assay. The arrangement: species or system Hepatitis C virus (isolate BK). Put shortly: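 His-tagged NS5B (BVDV C-terminal Δ24; HCV1b Δ21) from E. coli Rosetta 2(DE3)pLysS, Ni-NTA purified, 500–600 ng per 20 μL. The template was poly(rC) 10 μg/mL and the primer oligo(rG)12 0.1 μg/mL, with GTP 80 μM. Buffer: 20 mM Tris pH 7.0, 0.5 mM MnCl2 or 5 mM MgCl2, 5% DMSO. Enzyme/drug 30 min at RT, then GTP added; 120 min at 37 °C (BVDV) or 25 °C (HCV). Read-out was dsRNA dye fluorescence (ex 480/em 520). IC50 from dose–response fits.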

Series [20] can be described thus: Cytotoxicity against human GS4.1 cells. The format is cell-based. In a few lines:
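Huh-7 cells carrying HCV genotype 1b subgenomic replicon, grown in D-MEM/10% FBS with 0.5 mg/mL G418. Seeded at 7.5×10^3 cells/well with two-fold serial dilutions (top 75 μM), incubated 72 h at 37 °C. Viability by MTS-type Cell Titer 96 Aqueous One reagent; CC50 from % cytotoxicity versus concentration curves.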

The subject of series [21] is Coxsackievirus B5. Kind of series: Antiviral activity against Human coxsackievirus B5 Ohio-1 infected in african green monkey Vero 76 cells assessed as reduction of virus-induced plaque formation after 3 days using crystal violet staining. The format is functional, organism-based. Particulars: Enterovirus B, Ohio-1, Vero, 72 h.

SMILES strings stand for the structures. Some results are limits rather than exact numbers.

Take `O=[N+]([O-])c1ccc(-c2nc3cc4cccnc4c(Cl)c3[nH]2)cc1`: the EC50 was more than 100 µM in series [1]; more than 100 µM in series [2]; more than 100 µM in series [4]; more than 100 µM in series [7]; 3.1 µM in series [9]; 44 µM in series [11]. Moreover, the EC50 in series [14] was 1.2 µM; in [16] it was more than 100 µM; in series [18] it was more than 100 µM; in series [21], more than 100 µM. Also, the CC50 in [3] is more than 100 µM; in [5], more than 100 µM; in series [6], more than 100 µM; in series [10] it was more than 100 µM; in series [12], 49 µM; in series [13], more than 100 µM. Further, the values for the half-maximal cytotoxic concentration (CC50) in series [15] and in [20] were more than 100 µM and 12 µM, respectively. Moreover, in series [8], the “Selectivity Index” value is recorded as more than 100. In addition, in [17], the CC50 at 96 h was more than 100 µM. Moreover, the IC50 in series [19] stood at 8 µM.
